MrgX1 antagonist: blocks BAM8-22 activation of human MrgX1 receptor | MRGX1-HEK293 calcium flux, Fluo-4, BAM8-22 antagonism; hits give low values | B-score at 10 µM | actives 1.3% (n = 310,000);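 active = calcium-response B-score plate-corrected more than 3 library SD below zero, starting fluorescence within 5 deviations, no agonist response on first addition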;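 also: peak minus trough fluorescence over baseline after final BAM8-22 challenge near maximal dose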
PHOSPHO1 block: PHOSPHO1 (human) inhibition; inhibition, % at 13.3 µM; actives 1.1% (n = 290,000); AID 1565; Q8TCT1; recombinant PHOSPHO1, absorbance phosphatase assay; in the data active = inhibition above about 60%
Target sequence (Q8TCT1 whole entry, looked up): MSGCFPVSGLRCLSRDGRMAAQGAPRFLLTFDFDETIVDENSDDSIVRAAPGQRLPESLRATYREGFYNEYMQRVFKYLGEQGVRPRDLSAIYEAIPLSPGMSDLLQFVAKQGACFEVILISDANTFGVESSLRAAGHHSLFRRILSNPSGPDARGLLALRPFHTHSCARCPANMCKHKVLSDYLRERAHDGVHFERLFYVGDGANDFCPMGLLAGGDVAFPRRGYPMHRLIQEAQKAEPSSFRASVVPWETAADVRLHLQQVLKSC
RGS4 inh: human RGS4 inhibition; actives 0.45% (n = 310,000); HEK293 M3R/RGS4 inducible, Fluo-4 calcium flux; hits give high values; triggered by carbachol at its EC20; B-score at 10 µM; AID 463165; P49798;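 active = B-score, a plate-corrected calcium signal, over three deviations above library mean, with baseline fluorescence within five deviations of library mean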;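 also: RGS4 expression induced by doxycycline in cells with stable M3 receptor; B-score is computed from the integrated fluorescence ratio over baseline after carbachol; higher B-score means a larger calcium signal and so more RGS4 inhibition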
Target sequence (P49798 whole entry, looked up): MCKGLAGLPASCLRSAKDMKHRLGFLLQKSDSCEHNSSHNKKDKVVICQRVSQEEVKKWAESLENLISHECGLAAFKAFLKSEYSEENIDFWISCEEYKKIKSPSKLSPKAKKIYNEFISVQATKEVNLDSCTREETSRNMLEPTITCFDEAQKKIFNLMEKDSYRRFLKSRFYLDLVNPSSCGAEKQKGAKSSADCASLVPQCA
MrgX1 PAM: allosterically activates human MrgX1 receptor signaling. B-score at 10 µM. actives 0.63% (n = 310,000). AID 588675. MrgX1-HEK293, Fluo-4 calcium flux, FDSS; hits give high values;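 active = plate-corrected calcium response at least 3 library SD above typical, normal starting fluorescence, not activating the receptor alone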;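 also: compound read alongside a low EC10 to EC30 dose of BAM8-22 agonist; peak minus trough fluorescence over baseline measured at the second addition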
RGS4 act: potentiators or activators of RGS4 | AID 463111 | HEK293 M3R/inducible RGS4, carbachol calcium flux Fluo4; hits give low values | B-score at 10 µM | actives 0.92% (n = 310,000);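 active = B-score of the integrated calcium signal more than 4 SD below the library mean, with starting fluorescence not abnormally high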;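 also: negative B-score means reduced calcium response which marks RGS4 activation or potentiation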
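Material: Inducible-RGS4 HEK293 cells carrying M3 receptor; also added: carbachol at ECmax as muscarinic agonist stimulus; incubation: compound preincubation 20 min at room temperature before agonist; signal: Fluo4-AM (2 µM) calcium-flux fluorescence, kinetic read; measure: integrated calcium ratio converted to B score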
MrgX1 ag: human MrgX1 receptor agonism, primary screen; Q96LB2; MrgX1-HEK293 cells, Fluo-4 calcium fluorescence, agonist mode; hits give high values; B-score at 10 µM; actives 0.44% (n = 310,000); AID 588627;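 active = calcium response B-score plate-corrected fluorescence ratio at least 3 library SD, with starting fluorescence B-score inside 5 SD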
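Material: HEK293 cells stably expressing human MrgX1 receptor | Quantity: 15,000 cells per well | Times: Cells plated overnight, dye loaded 0.5 h 37 °C, 0.5 h room temperature | Measured by: Kinetic Fluo-4 NW fluorescence of intracellular calcium | Control set: Positive and negative controls per plate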
A number is an active result; – = inactive; · = not tested or not shown. Sampled rows, rich in hits. Any-hit rate of the full collection: about 4.5%.

SMILES | MrgX1 antagonist | PHOSPHO1 block | RGS4 inh | MrgX1 PAM | RGS4 act | MrgX1 ag
Cc1cnc(=O)[nH]c1SCc1cccc([N+](=O)[O-])c1 | – | – | – | – | – | –
COc1cc(/C=C(\C#N)C(=O)NC2CCCCC2)ccc1OCc1ccc(C(=O)O)cc1 | – | – | – | 7.62 | – | –
CC(C)(C)OC(=O)N1CCC(NC(=O)c2nc[nH]c2C(=O)NCC(=O)OCc2ccccc2)CC1 | – | – | – | – | – | –
COc1ccc(/C=C(/NC(=O)c2ccccc2)C(=O)N2CCOCC2)cc1OC | – | – | – | – | – | –
Cc1cc2ncn(/N=C/c3ccc([N+](=O)[O-])o3)c2cc1C | – | 69 | – | – | – | –
CC/C(C)=N/Nc1nc2c(c(=O)[nH]c(=O)n2C)n1Cc1ccccc1 | – | – | – | – | – | –
CCOC(=O)CNC(=O)CSc1nnc(-c2ccco2)n1Cc1ccco1 | – | 91.7 | – | – | – | –
Cc1ccc(-n2c(C)cc(/C([O-])=C(/C(=S)Nc3ccc(F)c(Cl)c3)[n+]3ccccc3)c2C)cc1 | – | 83.7 | – | – | – | –
c1ccc(C[n+]2ccc3ccccc3c2)cc1 | – | · | – | – | -7.9 | –
O=C(CSCc1nc2scc(-c3cccs3)c2c(=O)[nH]1)Nc1ccccn1 | – | – | – | – | – | –
CCCCCC(=O)Nc1nc(C)c(-c2csc(Nc3cc(Cl)ccc3OC)n2)s1 | – | 89 | – | – | – | –
O=c1c2ccccc2nc(-c2ccc([N+](=O)[O-])cc2)n1O | – | 60.9 | – | – | – | –
Oc1ccc(CNc2ccccc2F)c2cccnc12 | – | 97.1 | – | – | – | –
CN(c1ncnc(N)c1[N+](=O)[O-])C1CCCCC1 | – | – | – | – | – | 27
O=C1CCCN1CCCN=c1c([N+](=O)[O-])nn(-c2ccc(Cl)cc2)n1O | · | – | – | · | – | ·
COc1cccc(-c2nn(C)c3sc(C(=O)N4CCN(c5ccccn5)CC4)cc23)c1 | – | – | – | – | -11 | –
COc1ccccc1NC(=O)CCC(=O)N(Cc1ccc(OC)c(OC)c1)c1nccs1 | -7.38 | – | – | – | – | –
COc1cccc(-n2ccnc2SCC(=O)NCc2ccccc2)c1 | – | 61.5 | – | – | – | –
COc1ccccc1NC(=O)Nc1nc(CC(=O)NCc2c(F)cccc2F)cs1 | – | · | – | – | – | –
Cc1ccc(CNC(=O)c2ccc(Cn3nc(C)c(Cl)c3C)o2)cc1 | – | – | – | – | – | –
Cc1ccccc1S(=O)(=O)Oc1ccc2ccc(O)cc2c1 | – | – | – | – | -8.88 | –
CCOC(=O)c1cnc2c(C)c(Cl)ccc2c1NCCCN1CCOCC1 | – | – | – | 9.1 | – | –
CCCc1c(C(=O)N/N=C/c2cccc3ccccc23)nnn1-c1nonc1N | – | 62 | – | – | – | –
Cc1ccc(/C=N/NC(=O)c2nc3nc(C)cc(C)n3n2)cc1 | -4.7 | – | – | – | – | –
O=C(CCCn1c(=O)[nH]c2ccccc2c1=O)NC1CCCCCC1 | – | – | – | – | – | –
SMILES | MrgX1 antagonist | PHOSPHO1 block | RGS4 inh | MrgX1 PAM | RGS4 act | MrgX1 ag
C#CCOCCOCCOCCNc1nc(N2CCN(C(=O)CCCCCCCCCCNC(=O)[C@H](CCCCN)n3cc(C[C@@H](C)CC)nn3)CC2)nc(N2CCN(C(=O)CCCCCCCCCCNC(=O)[C@H](CCCCN)n3cc(C[C@@H](C)CC)nn3)CC2)n1 | – | · | · | – | · | 89
O=C(NCc1ccccc1Cl)C1CCN(C(=O)c2ccco2)CC1 | – | – | – | – | – | –
Cc1cc(C)cc(NC(=O)C2CCN(S(=O)(=O)c3ccc4c(c3)NC(=O)C(C)S4)CC2)c1 (stereo not drawn) | – | – | – | – | – | –
CCOC(=O)CN(C(=O)CNC(=O)c1ccco1)C(C(=O)NC1CCCC1)c1ccccc1OCC (stereo not drawn) | -5.4 | – | – | – | – | –
CCOP(=O)(c1ccccc1)c1nc(-c2ccc(F)cc2)oc1N1CCCCC1 (stereo not drawn) | – | – | – | – | – | 38
Cc1coc2cc3oc(=O)c(Cc4ccccc4)c(C)c3cc12 | – | – | – | – | – | –
C/C(CC(=O)NC1CCCC1)=N\NC(=O)c1ccc([N+](=O)[O-])c(Cl)c1 | – | – | · | – | · | –
COCCn1nnnc1C(c1ccc(Cl)cc1)N1CCSCC1 (stereo not drawn) | – | 73.5 | – | – | – | –

Compound activity (PubChem)
